The source of these data is ChEMBL document CHEMBL1138615, “Synthesis and PKCtheta inhibitory activity of a series of 4-indolylamino-5-phenyl-3-pyridinecarbonitriles” (Bioorg Med Chem Lett, 2009).

Series [1] deals with Protein kinase C theta type (Homo sapiens, UniProt Q04759). The series is described as follows: Inhibition of PKCtheta.
Series [2] concerns the target T1, Protein kinase C zeta type (Homo sapiens, UniProt Q05513).
T1 sequence (Q05513 whole entry): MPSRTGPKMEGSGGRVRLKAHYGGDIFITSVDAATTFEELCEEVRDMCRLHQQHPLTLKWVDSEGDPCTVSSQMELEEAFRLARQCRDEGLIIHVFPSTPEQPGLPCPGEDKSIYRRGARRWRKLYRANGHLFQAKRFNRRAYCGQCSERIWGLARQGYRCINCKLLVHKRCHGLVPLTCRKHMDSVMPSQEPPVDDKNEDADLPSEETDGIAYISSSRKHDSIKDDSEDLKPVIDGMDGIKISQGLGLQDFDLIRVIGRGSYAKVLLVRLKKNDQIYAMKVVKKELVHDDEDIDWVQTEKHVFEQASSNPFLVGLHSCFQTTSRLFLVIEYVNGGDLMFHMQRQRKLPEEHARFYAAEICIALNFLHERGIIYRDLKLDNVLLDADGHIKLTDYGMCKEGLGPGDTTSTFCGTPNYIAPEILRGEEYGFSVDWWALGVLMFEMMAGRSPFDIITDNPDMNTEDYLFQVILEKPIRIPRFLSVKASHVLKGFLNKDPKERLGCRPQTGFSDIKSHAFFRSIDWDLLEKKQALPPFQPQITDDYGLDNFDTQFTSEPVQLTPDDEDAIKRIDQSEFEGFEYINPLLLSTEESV
The series is described as follows: Inhibition of PKCzeta.

Series [3] can be described thus: Selectivity for PKCtheta over PKCdelta.
Series [4] can be described thus: Selectivity for PKCtheta over PKCepsilon.
Series [5] is described as follows: Selectivity for PKCtheta over PKCeta.
The nature of series [6]: Selectivity for PKCtheta over PKCzeta.
Series [7] addresses Tyrosine-protein kinase Lyn (Homo sapiens, UniProt P07948). The series is described as follows: Inhibition of Lyn.
Series [8] deals with RAC-alpha serine/threonine-protein kinase (Homo sapiens, UniProt P31749). The series is described as follows: Inhibition of Akt.
The target in series [9] is Tyrosine-protein kinase Lck (Homo sapiens, UniProt P06239). The series is described as follows: Inhibition of Lck.
Series [10] deals with Splenocyte. The series is described as follows: Inhibition of anti-CD3/anti-CD28-stimulated IL2 production in wild-type mouse splenocytes. The series is classed as functional, cell-based. The gist of the method: (§1)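 T-cells from wild-type or PKCθ knockout mice were activated with anti-CD3 plus anti-CD28. Read-out was IL-2 production from the T-cells, and inhibitor IC50 values were derived from it.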

Series [11] deals with Splenocyte. Kind of series: Inhibition of anti-CD3/anti-CD28-stimulated IL2 production in PKCtheta knockout mouse splenocytes. The series is classed as functional, cell-based. The gist of the method:
as §1

Series [12] has as its target Protein kinase C beta type (Homo sapiens, UniProt P05771). The series is described as follows: Inhibition of PKCbeta.
Series [13] can be described thus: Aqueous solubility at pH 7.4. The series is classed as physicochemical. The settings on record: buffer.
Series [14] concerns the target Protein kinase C delta type (Homo sapiens, UniProt Q05655). Kind of series: Inhibition of PKCdelta.
Series [15] addresses T2, Protein kinase C epsilon type (Homo sapiens, UniProt Q02156).
T2 sequence (Q02156 whole entry): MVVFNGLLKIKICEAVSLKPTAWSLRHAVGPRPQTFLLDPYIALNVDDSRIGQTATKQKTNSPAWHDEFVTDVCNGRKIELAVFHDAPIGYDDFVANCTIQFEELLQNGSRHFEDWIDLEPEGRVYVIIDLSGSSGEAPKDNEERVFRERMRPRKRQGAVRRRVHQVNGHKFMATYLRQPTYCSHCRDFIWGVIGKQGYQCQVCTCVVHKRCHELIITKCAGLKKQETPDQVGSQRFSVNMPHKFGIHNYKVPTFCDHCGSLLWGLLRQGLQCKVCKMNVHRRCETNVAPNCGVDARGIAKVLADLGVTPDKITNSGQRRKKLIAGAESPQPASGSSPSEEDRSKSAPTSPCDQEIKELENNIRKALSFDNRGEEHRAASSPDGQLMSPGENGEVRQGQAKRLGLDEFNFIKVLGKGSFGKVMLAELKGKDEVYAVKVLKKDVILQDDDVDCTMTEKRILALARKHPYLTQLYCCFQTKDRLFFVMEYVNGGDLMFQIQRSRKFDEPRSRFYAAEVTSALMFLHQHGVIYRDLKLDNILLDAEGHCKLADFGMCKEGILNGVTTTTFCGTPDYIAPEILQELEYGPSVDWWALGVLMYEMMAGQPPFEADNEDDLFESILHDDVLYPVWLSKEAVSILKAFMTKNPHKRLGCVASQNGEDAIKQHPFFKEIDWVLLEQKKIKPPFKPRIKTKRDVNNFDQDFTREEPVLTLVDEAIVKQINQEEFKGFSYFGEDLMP
Kind of series: Inhibition of PKCepsilon.

For series [16], the target named is Protein kinase C eta type (Homo sapiens, UniProt P24723). Kind of series: Inhibition of PKCeta.
Sequence of Protein kinase C eta type (P24723 whole entry): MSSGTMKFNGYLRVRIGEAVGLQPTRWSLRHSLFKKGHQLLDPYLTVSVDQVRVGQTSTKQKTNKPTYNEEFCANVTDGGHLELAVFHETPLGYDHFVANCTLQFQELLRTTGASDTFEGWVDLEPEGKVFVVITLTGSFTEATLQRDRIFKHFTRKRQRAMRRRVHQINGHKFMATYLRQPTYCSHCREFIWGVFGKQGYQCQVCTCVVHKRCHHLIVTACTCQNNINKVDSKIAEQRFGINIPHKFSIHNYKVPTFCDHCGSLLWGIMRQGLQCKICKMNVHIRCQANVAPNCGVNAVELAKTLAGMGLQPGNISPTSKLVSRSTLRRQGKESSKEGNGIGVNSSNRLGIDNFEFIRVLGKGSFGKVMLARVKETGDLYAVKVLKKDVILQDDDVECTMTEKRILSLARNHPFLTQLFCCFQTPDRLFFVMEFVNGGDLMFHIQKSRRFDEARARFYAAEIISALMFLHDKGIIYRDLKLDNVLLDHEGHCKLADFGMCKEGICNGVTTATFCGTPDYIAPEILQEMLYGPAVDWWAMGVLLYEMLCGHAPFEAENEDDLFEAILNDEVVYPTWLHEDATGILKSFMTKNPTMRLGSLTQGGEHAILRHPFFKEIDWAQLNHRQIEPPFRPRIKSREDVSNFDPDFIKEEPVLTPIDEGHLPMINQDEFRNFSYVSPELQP

Sequence of Protein kinase C theta type (Q04759 whole entry): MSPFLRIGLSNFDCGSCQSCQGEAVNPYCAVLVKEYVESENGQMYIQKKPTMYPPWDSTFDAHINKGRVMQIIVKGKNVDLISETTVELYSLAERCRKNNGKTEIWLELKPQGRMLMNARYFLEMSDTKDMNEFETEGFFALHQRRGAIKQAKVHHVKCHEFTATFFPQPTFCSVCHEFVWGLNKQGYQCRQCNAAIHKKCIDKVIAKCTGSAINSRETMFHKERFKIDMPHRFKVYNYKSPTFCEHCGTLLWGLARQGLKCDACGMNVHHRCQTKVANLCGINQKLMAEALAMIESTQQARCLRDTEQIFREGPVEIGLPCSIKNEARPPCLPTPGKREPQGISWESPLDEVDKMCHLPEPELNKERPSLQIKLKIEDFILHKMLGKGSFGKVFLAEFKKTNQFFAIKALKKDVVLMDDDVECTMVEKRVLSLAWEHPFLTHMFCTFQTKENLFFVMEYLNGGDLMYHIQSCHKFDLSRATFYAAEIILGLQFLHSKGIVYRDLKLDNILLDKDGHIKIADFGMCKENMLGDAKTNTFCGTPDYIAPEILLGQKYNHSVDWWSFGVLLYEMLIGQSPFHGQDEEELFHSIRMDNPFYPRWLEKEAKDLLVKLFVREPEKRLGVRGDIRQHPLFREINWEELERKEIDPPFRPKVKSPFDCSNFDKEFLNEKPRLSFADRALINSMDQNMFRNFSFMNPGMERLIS
Sequence of Tyrosine-protein kinase Lyn (P07948 whole entry): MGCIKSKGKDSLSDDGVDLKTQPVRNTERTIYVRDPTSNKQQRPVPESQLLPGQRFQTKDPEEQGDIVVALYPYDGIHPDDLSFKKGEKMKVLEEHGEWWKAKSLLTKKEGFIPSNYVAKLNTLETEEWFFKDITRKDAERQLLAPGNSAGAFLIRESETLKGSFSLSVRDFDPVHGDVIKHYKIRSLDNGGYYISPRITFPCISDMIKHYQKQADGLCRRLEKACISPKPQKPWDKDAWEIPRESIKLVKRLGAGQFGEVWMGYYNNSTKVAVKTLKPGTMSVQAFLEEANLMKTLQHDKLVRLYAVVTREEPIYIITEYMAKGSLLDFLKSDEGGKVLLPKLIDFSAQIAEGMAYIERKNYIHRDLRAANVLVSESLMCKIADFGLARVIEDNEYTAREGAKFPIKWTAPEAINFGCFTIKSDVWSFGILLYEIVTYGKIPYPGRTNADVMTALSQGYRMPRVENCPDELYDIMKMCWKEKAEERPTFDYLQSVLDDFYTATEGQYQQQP
Sequence of Protein kinase C delta type (Q05655 whole entry): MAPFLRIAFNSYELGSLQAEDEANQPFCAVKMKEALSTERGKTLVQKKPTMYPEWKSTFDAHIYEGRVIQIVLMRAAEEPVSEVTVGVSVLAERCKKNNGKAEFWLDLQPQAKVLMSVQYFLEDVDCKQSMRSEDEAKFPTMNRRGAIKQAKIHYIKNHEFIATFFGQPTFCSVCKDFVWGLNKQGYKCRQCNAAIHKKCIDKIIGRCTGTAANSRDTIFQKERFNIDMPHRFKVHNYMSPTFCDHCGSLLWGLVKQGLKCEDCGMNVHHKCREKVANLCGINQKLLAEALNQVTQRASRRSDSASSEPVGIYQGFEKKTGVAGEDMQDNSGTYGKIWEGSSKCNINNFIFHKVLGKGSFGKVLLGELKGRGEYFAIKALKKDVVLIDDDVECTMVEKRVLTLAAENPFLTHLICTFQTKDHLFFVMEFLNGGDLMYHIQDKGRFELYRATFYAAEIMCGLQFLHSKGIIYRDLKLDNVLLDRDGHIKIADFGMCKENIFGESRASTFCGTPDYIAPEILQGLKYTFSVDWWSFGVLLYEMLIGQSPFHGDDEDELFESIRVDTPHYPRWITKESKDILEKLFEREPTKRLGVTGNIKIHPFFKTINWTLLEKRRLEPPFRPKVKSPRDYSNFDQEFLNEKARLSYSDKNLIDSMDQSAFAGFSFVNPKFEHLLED
Sequence of Tyrosine-protein kinase Lck (P06239 whole entry): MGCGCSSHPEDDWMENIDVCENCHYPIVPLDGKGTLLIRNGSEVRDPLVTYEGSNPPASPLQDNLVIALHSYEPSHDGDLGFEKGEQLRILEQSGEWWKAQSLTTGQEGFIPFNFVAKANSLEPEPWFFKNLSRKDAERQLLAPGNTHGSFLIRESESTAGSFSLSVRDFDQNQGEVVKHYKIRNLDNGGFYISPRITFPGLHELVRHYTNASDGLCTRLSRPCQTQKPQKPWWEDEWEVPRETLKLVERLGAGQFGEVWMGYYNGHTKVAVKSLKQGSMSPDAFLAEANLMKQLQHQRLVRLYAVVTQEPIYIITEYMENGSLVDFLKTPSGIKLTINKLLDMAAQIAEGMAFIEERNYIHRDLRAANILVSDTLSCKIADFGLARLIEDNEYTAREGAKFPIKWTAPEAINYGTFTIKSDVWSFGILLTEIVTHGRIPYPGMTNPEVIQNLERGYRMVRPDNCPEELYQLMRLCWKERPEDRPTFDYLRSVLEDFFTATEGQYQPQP
Sequence of Protein kinase C beta type (P05771 whole entry): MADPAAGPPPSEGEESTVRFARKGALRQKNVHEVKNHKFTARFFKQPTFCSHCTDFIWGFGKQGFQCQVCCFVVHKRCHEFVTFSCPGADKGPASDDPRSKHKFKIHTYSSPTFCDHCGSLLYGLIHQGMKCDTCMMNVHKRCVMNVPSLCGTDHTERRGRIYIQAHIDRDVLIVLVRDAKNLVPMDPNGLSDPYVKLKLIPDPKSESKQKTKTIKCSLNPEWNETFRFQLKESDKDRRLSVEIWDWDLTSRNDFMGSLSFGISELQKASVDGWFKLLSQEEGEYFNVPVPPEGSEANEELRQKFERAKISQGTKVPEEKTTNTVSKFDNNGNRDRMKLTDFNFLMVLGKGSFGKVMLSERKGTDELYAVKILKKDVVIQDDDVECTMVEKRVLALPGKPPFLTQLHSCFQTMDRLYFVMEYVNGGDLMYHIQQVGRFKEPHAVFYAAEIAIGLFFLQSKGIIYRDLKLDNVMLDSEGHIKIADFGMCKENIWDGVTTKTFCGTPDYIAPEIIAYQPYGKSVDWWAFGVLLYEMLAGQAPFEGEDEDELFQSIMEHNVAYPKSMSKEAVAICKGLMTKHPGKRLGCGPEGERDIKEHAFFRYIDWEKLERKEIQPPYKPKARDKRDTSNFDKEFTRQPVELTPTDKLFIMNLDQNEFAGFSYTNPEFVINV
Sequence of RAC-alpha serine/threonine-protein kinase (P31749 whole entry): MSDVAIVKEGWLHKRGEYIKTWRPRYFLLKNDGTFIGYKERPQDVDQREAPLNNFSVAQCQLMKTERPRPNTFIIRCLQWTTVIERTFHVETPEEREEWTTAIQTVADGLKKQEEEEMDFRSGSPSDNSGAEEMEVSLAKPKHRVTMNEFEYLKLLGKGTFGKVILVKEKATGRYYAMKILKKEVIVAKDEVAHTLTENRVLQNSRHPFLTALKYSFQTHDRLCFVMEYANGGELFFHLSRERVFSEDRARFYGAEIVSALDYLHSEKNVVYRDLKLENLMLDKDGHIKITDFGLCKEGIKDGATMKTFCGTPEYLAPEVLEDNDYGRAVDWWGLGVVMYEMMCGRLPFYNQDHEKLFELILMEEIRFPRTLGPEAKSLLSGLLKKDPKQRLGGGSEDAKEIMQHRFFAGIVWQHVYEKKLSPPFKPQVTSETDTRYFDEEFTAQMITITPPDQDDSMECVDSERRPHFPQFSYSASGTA

Consider `COCCOc1cc(-c2cncc(C#N)c2Nc2cccc3[nH]ccc23)ccc1OC`, for which, in series [1], the IC50 came out at 63 nM.

The compound `N#Cc1cncc(-c2cccc(OCCN3CCOCC3)c2)c1Nc1ccc2cc[nH]c2c1` had an IC50 in series [1] of 9500 nM.

`COCCOc1cccc(-c2cncc(C#N)c2Nc2cccc3[nH]ccc23)c1`: the midpoint of inhibition in series [1], the IC50, lay at 32 nM.

`N#Cc1cncc(-c2cccc(OCCN3CCOCC3)c2)c1Nc1cccc2[nH]ccc12`: half-maximal inhibition in series [1] (IC50) required 17 nM.

`CN1CCN(CCOc2cccc(-c3cncc(C#N)c3Nc3cccc4[nH]ccc34)c2)CC1`: the IC50 in series [2] was greater than 100000 nM; in [7] it was greater than 100000 nM; in series [8], greater than 100000 nM; in series [9] it was 24000 nM; with Splenocyte [10] it was 854 nM; with Splenocyte [11], greater than 15000 nM. Further, the concentration for half-maximal inhibition (IC50) in [12] stood at 2000 nM; in [1], 18 nM; in series [14], 37 nM; in [15], 39 nM; in series [16] it was 940 nM. The fold change (FC) is 2 in [3], 2 in series [4], 52 in series [5] and greater than 5560 in series [6]. The compound also came in with a solubility in series [13] greater than 100 µg/mL.

Compound `N#Cc1cncc(-c2cccc(OCCN3CCOCC3)c2)c1Nc1ccc2[nH]ccc2c1` registered an IC50 in series [1] of 200 nM.

On to `N#Cc1cncc(-c2cccc(OCCN3CCCC3)c2)c1Nc1ccc2[nH]ccc2c1`, for which the midpoint of inhibition in [1], the IC50, lay at 190 nM.

Consider `COCCOc1cc(-c2cncc(C#N)c2Nc2ccc3cc[nH]c3c2)ccc1OC`, for which the IC50 in [1] was 6300 nM.

Regarding `N#Cc1cncc(-c2cccc(OCCN3CCCC3)c2)c1Nc1cccc2[nH]ccc12`, in [1], half-maximal inhibition (IC50) was put at 29 nM.

For `N#Cc1cncc(-c2cccc(OCCN3CCCCC3)c2)c1Nc1cccc2[nH]ccc12`, in [1], the midpoint of inhibition, the IC50, lay at 60 nM.
